From ChEMBL document CHEMBL1135455, “3-Aminopyrrolidinone farnesyltransferase inhibitors: design of macrocyclic compounds with improved pharmacokinetics and excellent cell potency” (J Med Chem, 2002)

Assays:
Cytochrome P450 3A4 [1] = target: T1, Cytochrome P450 3A4 (Homo sapiens, UniProt P08684); assay: (§1) Inhibition of human Cytochrome P450 3A4 by macrocycles
[2] = target: T2, Protein farnesyltransferase (Rattus norvegicus, UniProt Q02293+Q04631); assay: Inhibition of Farnesyltransferase in cells, evaluated in a radiotracer assay for farnesyltransferase inhibition (CRAFTI), in cultured H-ras-transformed Rat cells
[3] = target: Geranylgeranyl transferase type I (Homo sapiens, UniProt P49354+P53609); assay: Inhibitory activity against geranylgeranyl transferase; assay type: protein-complex assay
[4] = target: T3, Protein farnesyltransferase (Homo sapiens, UniProt P49354+P49356); assay: Inhibition of HDJ2 farnesylation in PSN-1 cells over 7 hr assay; assay type: functional, cell-based
[5] = target: T3, Protein farnesyltransferase; assay: Inhibition of HDJ2 farnesylation in PSN-1 cells over 7 hr assay in the presence of 50% human serum.; assay type: functional, cell-based
[6] = Pharmacokinetic data at 0.5 mg/kg dose given to dogs intravenously.; assay type: ADME, organism-based, Canis lupus familiaris; design: dose 0.5 mg/kg, route intravenous; details: dog, iv; for half-life / Vd: in vivo; for Vd: read-out: Vdss; for clearance: plasma, read-out: Clp
How it was run: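 Compound was given intravenously in DMSO to two dogs, in some cases as a mixture with five other compounds. Plasma levels were measured by LC-MS.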

[7] = target: T3, Protein farnesyltransferase; assay: Inhibition of human farnesyltransferase in an enzyme assay.
[8] = target: T3, Protein farnesyltransferase; assay: Inhibition of Farnesyltransferase at 10 pM enzyme concentration
[9] = Pharmacokinetic data for dose given to dogs intravenously (oral PK study in parentheses); assay type: ADME, organism-based, Canis lupus familiaris; details: dog, in vivo
How it was run: (§2)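 Dogs, two per compound, dosed intravenously in DMSO or orally as a 0.5% methocellulose suspension. Some compounds were given intravenously as a cassette with five other compounds. Plasma levels were quantitated by LCMS.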

[10] = suboptimal plasma half-life caused a10% prolongation of QTc interval in dogs at a plasma level of […]; assay type: ADME, organism-based, Canis lupus familiaris; details: dog
[11] = Oral bioavailability of active FTIs in dogs; assay type: ADME, organism-based, Canis lupus familiaris; details: dog, in vivo
[12] = Pharmacokinetic data at 1 mg/kg dose given to dogs intravenously; assay type: ADME, organism-based, Canis lupus familiaris; design: dose 1 mg/kg, route intravenous; details: dog, iv; how it was run: as §2
[13] = target: T2, Protein farnesyltransferase; assay: Inhibition of Farnesyltransferase in H-ras-transformed Rat cells by radiotracer assay (CRAFTI)
[14] = target: T3, Protein farnesyltransferase; assay: Inhibition of HDJ2 farnesylation in PSN-1 cells over 7 hr assay in the presence of 50% human serum; assay type: functional, cell-based
[15] = target: T3, Protein farnesyltransferase; assay: Inhibition of Farnesyltransferase at 10 pM enzyme concentration; remark: listed apart in the source
[16] = Bioavailability in dog (dose 1 mg/kg i.v.); details: in vivo, iv
[17] = Clearance in dog (dose 1 mg/kg i.v.); details: plasma, iv
Cytochrome P450 3A4 [18] = target: T1, Cytochrome P450 3A4; assay: as §1; assay type: ADME
How it was run: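 Pooled liver microsomes, dog (7) or human (8, 9), at 0.25 mg protein/mL were incubated 10 min with 75 µM testosterone and an NADPH-generating system, with or without compound (0.05-100 µM). 6β-Hydroxytestosterone was quantified by LC-MS/MS against a cortisone internal standard. IC50 was taken from product formed relative to the control incubation.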

Cytochrome P450 3A4 [19] = target: T1, Cytochrome P450 3A4; assay: Inhibition of dog Cytochrome P450 3A by macrocycles
[20] = target: Voltage-gated inwardly rectifying potassium channel KCNH2 (Homo sapiens, UniProt Q12809); assay: Inflection point affinity for binding to K+ channel HERG.; details: IP
Voltage-gated inwardly rectifying potassium channel KCNH2, sequence (Q12809 whole entry): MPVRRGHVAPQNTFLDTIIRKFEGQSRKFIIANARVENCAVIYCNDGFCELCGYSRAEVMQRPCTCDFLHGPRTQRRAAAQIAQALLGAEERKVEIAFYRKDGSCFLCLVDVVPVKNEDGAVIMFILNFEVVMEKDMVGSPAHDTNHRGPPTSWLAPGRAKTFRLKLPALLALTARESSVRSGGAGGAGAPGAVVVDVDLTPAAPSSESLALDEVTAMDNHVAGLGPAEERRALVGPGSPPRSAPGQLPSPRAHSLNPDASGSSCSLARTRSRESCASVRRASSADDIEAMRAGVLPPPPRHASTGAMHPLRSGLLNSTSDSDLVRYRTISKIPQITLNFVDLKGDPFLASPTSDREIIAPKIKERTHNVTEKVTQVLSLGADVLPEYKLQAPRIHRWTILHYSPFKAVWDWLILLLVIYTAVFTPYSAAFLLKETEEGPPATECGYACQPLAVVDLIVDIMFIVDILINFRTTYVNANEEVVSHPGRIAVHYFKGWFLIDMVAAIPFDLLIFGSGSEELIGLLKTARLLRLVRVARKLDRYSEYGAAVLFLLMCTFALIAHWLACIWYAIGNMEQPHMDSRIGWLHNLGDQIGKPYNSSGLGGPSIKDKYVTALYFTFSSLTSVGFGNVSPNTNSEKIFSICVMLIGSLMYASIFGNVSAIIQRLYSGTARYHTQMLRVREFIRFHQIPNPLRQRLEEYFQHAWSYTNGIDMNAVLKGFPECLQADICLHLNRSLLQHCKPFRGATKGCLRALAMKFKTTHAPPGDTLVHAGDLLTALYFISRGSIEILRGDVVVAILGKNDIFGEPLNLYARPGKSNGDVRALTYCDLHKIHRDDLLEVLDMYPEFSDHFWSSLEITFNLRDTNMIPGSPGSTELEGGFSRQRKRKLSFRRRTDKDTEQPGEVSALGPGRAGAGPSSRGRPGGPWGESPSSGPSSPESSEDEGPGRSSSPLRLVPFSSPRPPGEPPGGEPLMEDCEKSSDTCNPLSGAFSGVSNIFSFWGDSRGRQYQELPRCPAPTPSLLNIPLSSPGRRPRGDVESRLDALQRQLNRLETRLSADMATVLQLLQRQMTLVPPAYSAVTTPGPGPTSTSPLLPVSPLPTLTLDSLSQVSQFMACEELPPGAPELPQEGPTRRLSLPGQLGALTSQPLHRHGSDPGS

T1 sequence (P08684 whole entry): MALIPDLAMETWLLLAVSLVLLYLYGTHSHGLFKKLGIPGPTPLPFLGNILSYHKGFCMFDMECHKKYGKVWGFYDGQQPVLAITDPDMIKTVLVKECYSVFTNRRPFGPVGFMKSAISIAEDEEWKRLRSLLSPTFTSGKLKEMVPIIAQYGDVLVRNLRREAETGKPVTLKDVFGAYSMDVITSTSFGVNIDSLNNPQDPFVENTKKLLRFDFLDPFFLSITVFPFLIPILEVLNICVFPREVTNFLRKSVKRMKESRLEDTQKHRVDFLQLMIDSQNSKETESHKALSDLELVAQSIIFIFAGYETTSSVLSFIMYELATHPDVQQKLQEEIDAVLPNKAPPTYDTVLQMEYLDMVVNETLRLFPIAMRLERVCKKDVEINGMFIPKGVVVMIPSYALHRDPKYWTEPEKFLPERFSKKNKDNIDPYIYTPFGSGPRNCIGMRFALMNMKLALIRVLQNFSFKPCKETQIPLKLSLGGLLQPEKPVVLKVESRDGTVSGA

| Structure (SMILES) | IC50 [2] | IC50 [3] | half-life [6] | Vd [6] | clearance [6] | IC50 [7] | other results |
| --- | --- | --- | --- | --- | --- | --- | --- |
| N#Cc1ccc2cc1Oc1cccc(c1)-c1ccccc1N1CCC(NCc3cncn3C2)C1=O (stereo unspecified) | 0.032 nM | 810 nM | 0.88 h | 0.61 L/kg | 8 mL/min/kg | 1.3 nM | IC50 (Cytochrome P450 3A4 [1]): < 50 nM; EC50 [4]: 0.67 nM; EC50 [5]: 0.58 nM; IC50 [8]: 0.06 nM |
| N#Cc1ccc2cc1Oc1ccc(Br)c(c1)CN1CCC(NCc3cncn3C2)C1=O (stereo unspecified) | 0.19 nM | 9200 nM | 1.6 h | 0.53 L/kg | 3.2 mL/min/kg | 1.4 nM | IC50 (Cytochrome P450 3A4 [1]): 6100 nM; EC50 [4]: 1.6 nM; EC50 [5]: 1 nM |
| CN1Cc2cncn2Cc2ccc(C#N)c(c2)Oc2ccc3cccc(c3c2)N2CCC1C2=O (stereo unspecified) | 39 nM | 2200 nM | 10.1 h | 0.21 L/kg | 0.26 mL/min/kg | 4.9 nM | IC50 (Cytochrome P450 3A4 [1]): 5000 nM |
| N#Cc1ccc(Cn2cncc2CN[C@H]2CCN(Cc3cccc(Cl)c3)C2=O)cc1 | – | – | – | – | – | – | bioavailability [9]: 81%; half-life [10]: 1.1 h; bioavailability [11]: 81%; half-life ([12]; in vivo): 1.1 h; Vd ([12]; in vivo, read-out: Vdss): 0.45 L/kg; clearance ([12]; plasma, read-out: Clp): 5.8 mL/min/kg; IC50 (Cytochrome P450 3A4 [1]): 1000 nM |
| N#Cc1ccc2cc1Oc1cc(Cl)cc(c1)CN1CCC(NCc3cncn3C2)C1=O (stereo unspecified) | – | > 20000 nM | – | – | – | 23 nM | IC50 [13]: 6.4 nM |
| N#Cc1ccc2cc1Oc1ccc3c(c1)[C@@H](CCO3)N1CC[C@H](NCc3cncn3C2)C1=O | 1.8 nM | – | – | – | – | – | – |
| N#Cc1ccc2cc1Oc1ccc3cccc(c3c1)N1CC[C@@H](NCc3cncn3C2)C1=O | 4.4 nM | – | – | – | – | 1.6 nM | – |
| CN1CCc2cncn2Cc2ccc(C#N)c(c2)Oc2ccc3cccc(c3c2)N2CC[C@@H]1C2=O | 0.57 nM | – | – | – | – | – | – |
| N#Cc1ccc2cc1Oc1cccc(c1)CN1CC[C@@H](NCc3cncn3C2)C1=O | 0.66 nM | – | – | – | – | – | EC50 [4]: 6.1 nM; EC50 [14]: 13 nM; IC50 [15]: 2 nM |
| N#Cc1ccc2cc1Oc1ccc3c(c1)[C@@H](CCO3)N1CC[C@@H](NCc3cncn3C2)C1=O | 0.063 nM | – | – | – | – | – | Vd [16]: 0.34 L/kg; half-life [16]: 0.9 h; clearance [17]: 5.5 mL/min/kg |
| N#Cc1ccc2cc1Oc1ccc3cccc(c3c1)N1CCN(CC1=O)Cc1cncn1C2 | 0.29 nM | – | – | – | – | – | – |
| N#Cc1ccc2cc1Oc1ccc3cccc(c3c1)N1CC[C@H](NC(=O)Cc3cncn3C2)C1=O | 6.8 nM | – | 1.7 h | 0.19 L/kg | 1.5 mL/min/kg | – | IC50 (Cytochrome P450 3A4 [18]): 8100 nM |
| N#Cc1ccc2cc1Oc1ccc3c(c1)[C@H](CC3)N1CC[C@H](NCc3cncn3C2)C1=O | 93 nM | – | – | – | – | – | – |
| N#Cc1ccc2cc1Oc1ccc3cccc(c3c1)N1CC[C@@H](NC(=O)Cc3cncn3C2)C1=O | 13 nM | – | – | – | – | – | – |
| N#Cc1ccc2cc1Oc1cccc(c1)CN1CC[C@H](NCc3cncn3C2)C1=O | – | – | – | – | – | 54 nM | IC50 [13]: 13 nM |
| CN1CCc2cncn2Cc2ccc(C#N)c(c2)Oc2ccc3cccc(c3c2)N2CC[C@H]1C2=O | 0.21 nM | – | 1.9 h | 0.25 L/kg | 1.4 mL/min/kg | – | – |
| N#Cc1ccc2cc1Oc1ccc3c(c1)[C@@H](CC3)N1CC[C@@H](NCc3cncn3C2)C1=O | 0.22 nM | – | 1.7 h | 0.27 L/kg | 2.1 mL/min/kg | – | IC50 (Cytochrome P450 3A4 [1]): 6600 nM; IC50 (Cytochrome P450 3A4 [19]): 10400 nM |
| N#Cc1ccc2cc1Oc1ccc3c(c1)[C@@H](CCC3)N1CC[C@H](NCc3cncn3C2)C1=O | 0.21 nM | 2200 nM | – | – | – | 1.5 nM | EC50 [4]: 3 nM; EC50 [5]: 4.4 nM |
| N#Cc1ccc2cc1Oc1ccc3c(c1)[C@H](CC3)N1CC[C@@H](NCc3cncn3C2)C1=O | 41 nM | – | 4.2 h | 0.5 L/kg | 1.3 mL/min/kg | – | IC50 (Cytochrome P450 3A4 [1]): 2800 nM; IC50 (Cytochrome P450 3A4 [19]): 14800 nM |
| N#Cc1ccc2cc1Oc1ccc3cccc(c3c1)N1CC[C@H](NCc3cncn3C2)C1=O | 3.8 nM | – | – | – | – | – | EC50 [4]: 48 nM; EC50 [5]: 130 nM |
| CN1Cc2cncn2Cc2ccc(C#N)c(c2)Oc2ccc3c(c2)C(CC3)N2CCC1C2=O (stereo unspecified) | 0.64 nM | > 20000 nM | – | – | – | 1.4 nM | IC50 [20]: 2600 nM |
| N#Cc1ccc2cc1Oc1cccc(c1)C(c1cccc(Cl)c1)N1CCC(NCc3cncn3C2)C1=O (single isomer, unassigned; diastereomer A) | – | 820 nM | – | – | – | 25 nM | IC50 [13]: 210 nM |
| CC1c2ccc(C#N)c(c2)Oc2cccc(c2)CN2CCC(NCc3cncn31)C2=O (single isomer, unassigned; diastereomer A) | 74 nM | > 20000 nM | – | – | – | 170 nM | – |
| N#Cc1ccc2cc1Oc1cccc(c1)C(c1ccccc1)N1CCC(NCc3cncn3C2)C1=O (single isomer, unassigned; diastereomer B) | – | 5800 nM | – | – | – | 10 nM | IC50 [13]: 34 nM |
| N#Cc1ccc2cc1Oc1cccc(c1)C(c1cccc(Cl)c1)N1CCC(NCc3cncn3C2)C1=O (single isomer, unassigned; diastereomer B) | 200 nM | 7000 nM | – | – | – | 2.5 nM | – |
| CC1c2ccc(C#N)c(c2)Oc2cccc(c2)CN2CCC(NCc3cncn31)C2=O (single isomer, unassigned; diastereomer B) | 0.87 nM | – | 0.78 h | 0.69 L/kg | 12 mL/min/kg | 1.9 nM | IC50 (Cytochrome P450 3A4 [19]): 6100 nM |
| N#Cc1ccc2cc1Oc1cccc(c1)C(c1ccccc1)N1CCC(NCc3cncn3C2)C1=O (stereo in doubt; 26A) | 230 nM | 1600 nM | – | – | – | 58 nM | – |
| N#Cc1ccc2cc1Oc1ccc3cccc(c3c1)N1CCC(NCCc3cncn3C2)C1=O (stereo in doubt; 66) | 0.32 nM | – | – | – | – | – | Vd [16]: 0.57 L/kg; bioavailability [16]: 92%; half-life [16]: 2 h; clearance [17]: 3.9 mL/min/kg; IC50 (Cytochrome P450 3A4 [1]): 6000 nM; IC50 (Cytochrome P450 3A4 [19]): 600 nM; EC50 [4]: 4.3 nM; EC50 [5]: 7.5 nM; IC50 [15]: 0.19 nM |
| N#Cc1ccc2cc1Oc1ccc3cccc(c3c1)N1CCC(NCCc3cncn3C2)C1=O (stereo in doubt; 67) | 0.44 nM | – | – | – | – | – | – |
| N#Cc1ccc2cc1Oc1ccc3c(c1)[C@@H](CCC3)N1CC[C@@H](NCc3cncn3C2)C1=O [(1R,5R)-30-OXO-19-OXA-2,6,10,12-TETRAAZAHEXACYCLO[18.6.2.1^{2,5}.1^{14,18}.0^{8,12}.0^{23,27}]TRIACONTA-8,10,14(29),15,17,20(28),21,23(27)-OCTAENE-17-CARBONITRILE (STRUCTURAL MIX)] | 0.054 nM | 390 nM | 0.48 h | 0.36 L/kg | 7.3 mL/min/kg | < 1 nM | EC50 [4]: 0.18 nM; EC50 [14]: 0.25 nM |
